Data from paper PMC2999657 (Biochemistry, 2010).

Columns and labels:
[1] = Spontaneous hydrolysis in neutral aqueous buffer; assay type: physicochemical; conditions: pH 7.5, 25 °C
Method in brief: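 Test compounds were diluted from concentrated acetonitrile stocks to ≤5% acetonitrile in 20 mM MOPS, pH 7.5, at 25 °C, and their hydrolysis without enzyme was followed by UV-vis. Full progress curves were fit to a pseudo-first-order equation by nonlinear least squares, and triplicate rate constants were averaged. The clavulanic acid reference (85 μM) was run in 25 mM MOPS, pH 7.5, at 25 °C, read at 260 nm.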

class C ampC β-lactamase = class C ampC β-lactamase (Escherichia coli, UniProt P00811); assay: ampC β-lactamase substrate activity; assay type: biochemical
[2] = target: Streptomyces R61 DD-peptidase (Streptomyces sp., UniProt P15555); assay: Hydrolysis in the presence of R61 DD-peptidase; assay type: biochemical; conditions: enzyme 0.5 μM
class C P99 β-lactamase = class C P99 β-lactamase (Enterobacter cloacae, UniProt P05364); assay type: biochemical; conditions: steady state turnover by P99 β-lactamase, 20 mM MOPS pH 7.5, 25 °C
[3] = target: class D OXA-1 β-lactamase (Escherichia coli, UniProt P13661); assay: OXA-1 β-lactamase hydrolysis and inhibition; assay type: biochemical
P99 β-lactamase [4] = target: T1, P99 β-lactamase (Enterobacter cloacae, UniProt P05364); assay type: biochemical; conditions: pH range 6.0–9.5, 25 °C, ionic strength 1.0
[5] = pKa determination by spectrophotometric titration; assay type: physicochemical; conditions: spectrophotometric titration at 233 nm, 25 °C, ionic strength 1.0
[6] = target: Actinomadura R39 DD-peptidase (Actinomadura sp., UniProt P39045); assay: Hydrolysis in the presence of R39 DD-peptidase; assay type: biochemical
[7] = in dioxane/water; cited from earlier work
P99 β-lactamase [8] = target: T1, P99 β-lactamase; assay: P99 β-lactamase activity with time after incubation with compound; assay type: biochemical; conditions: enzyme 0.25 μM, compound 100 μM

Sequence of class D OXA-1 β-lactamase (P13661 26-276): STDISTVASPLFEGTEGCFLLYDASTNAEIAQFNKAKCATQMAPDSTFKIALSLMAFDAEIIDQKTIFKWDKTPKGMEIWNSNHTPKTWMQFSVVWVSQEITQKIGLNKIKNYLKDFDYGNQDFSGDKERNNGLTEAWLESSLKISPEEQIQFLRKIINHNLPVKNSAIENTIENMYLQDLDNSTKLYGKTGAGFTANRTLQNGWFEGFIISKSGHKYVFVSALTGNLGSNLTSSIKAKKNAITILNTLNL
Sequence of class C P99 β-lactamase (P05364 21-381): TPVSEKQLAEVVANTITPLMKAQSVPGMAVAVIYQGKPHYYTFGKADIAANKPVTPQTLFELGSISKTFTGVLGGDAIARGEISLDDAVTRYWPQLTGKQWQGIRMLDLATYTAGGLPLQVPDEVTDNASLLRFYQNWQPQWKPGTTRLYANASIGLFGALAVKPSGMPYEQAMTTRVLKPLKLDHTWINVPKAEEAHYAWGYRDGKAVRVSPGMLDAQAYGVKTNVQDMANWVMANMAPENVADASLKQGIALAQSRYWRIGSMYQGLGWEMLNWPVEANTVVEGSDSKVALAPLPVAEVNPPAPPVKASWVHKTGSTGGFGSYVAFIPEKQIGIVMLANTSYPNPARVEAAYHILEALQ
T1 sequence (P05364 21-381): as above
Sequence of Streptomyces R61 DD-peptidase (P15555 32-406): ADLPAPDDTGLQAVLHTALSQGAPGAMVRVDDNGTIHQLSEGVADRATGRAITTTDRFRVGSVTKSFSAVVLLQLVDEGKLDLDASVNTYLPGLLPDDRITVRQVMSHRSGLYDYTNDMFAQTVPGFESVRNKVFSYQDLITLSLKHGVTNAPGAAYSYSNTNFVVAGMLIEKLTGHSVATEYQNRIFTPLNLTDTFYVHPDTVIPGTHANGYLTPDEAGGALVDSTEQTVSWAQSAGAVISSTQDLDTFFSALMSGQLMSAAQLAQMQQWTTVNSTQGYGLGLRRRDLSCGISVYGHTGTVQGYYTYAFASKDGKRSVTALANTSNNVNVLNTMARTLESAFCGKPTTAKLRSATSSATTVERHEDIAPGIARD
Sequence of class C ampC β-lactamase (P00811 20-377): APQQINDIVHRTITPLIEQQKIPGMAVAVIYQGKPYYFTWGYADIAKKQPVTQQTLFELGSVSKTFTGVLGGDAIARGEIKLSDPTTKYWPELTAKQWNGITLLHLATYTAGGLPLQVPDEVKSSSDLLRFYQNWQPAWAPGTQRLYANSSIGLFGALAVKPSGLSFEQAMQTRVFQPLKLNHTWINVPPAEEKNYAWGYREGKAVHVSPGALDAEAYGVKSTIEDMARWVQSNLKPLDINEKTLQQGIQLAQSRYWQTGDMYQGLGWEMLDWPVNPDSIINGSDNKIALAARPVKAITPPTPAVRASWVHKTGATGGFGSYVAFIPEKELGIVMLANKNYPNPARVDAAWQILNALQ
Sequence of Actinomadura R39 DD-peptidase (P39045 50-538): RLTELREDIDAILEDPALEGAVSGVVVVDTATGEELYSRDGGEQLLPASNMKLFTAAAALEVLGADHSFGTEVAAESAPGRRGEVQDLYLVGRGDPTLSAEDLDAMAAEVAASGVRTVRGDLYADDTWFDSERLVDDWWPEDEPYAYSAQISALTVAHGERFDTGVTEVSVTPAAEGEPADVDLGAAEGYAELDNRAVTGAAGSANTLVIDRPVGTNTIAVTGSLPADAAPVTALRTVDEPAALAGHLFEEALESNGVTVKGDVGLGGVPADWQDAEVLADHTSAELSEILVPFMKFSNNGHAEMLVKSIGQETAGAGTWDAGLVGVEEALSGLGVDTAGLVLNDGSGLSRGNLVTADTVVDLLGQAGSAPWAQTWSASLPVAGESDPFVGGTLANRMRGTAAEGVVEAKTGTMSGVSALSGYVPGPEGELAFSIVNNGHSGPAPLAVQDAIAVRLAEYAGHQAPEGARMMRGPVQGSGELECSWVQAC

In the case of `O=C(NOC(=O)C(O)Cc1ccccc1)OCc1ccccc1` (stereo not shown) [Compound 7, N-(Benzyloxycarbonyl)-O-(2-hydroxy-3-phenylpropanoyl)hydroxylamine], the “ksp, rate constant of spontaneous hydrolysis” value ([1]; 20 mM MOPS) is reported as “(8.2 ± 0.8) × 10^−5 s^−1”, the “substrate activity with ampC β-lactamase” value (class C ampC β-lactamase) is reported as “good substrate” and the “substrate activity with R61 DD-peptidase” value [2] is reported as “not substrates”. For the same compound, the Km (class C P99 β-lactamase) was 71 ± 10 µM, the “fast reversible or slow inhibition of the OXA-1 enzyme” value [3] was “no significant fast reversible or slow inhibition” and the “hydrolysis catalyzed by OXA-1” value ([3]; 20 mM MOPS, 50 mM NaHCO3, 0.1 % gelatin, pH 7.5) was “did not catalyze hydrolysis”. The “pKa for decreasing activity in pH-rate profile” value (P99 β-lactamase [4]) was 7.6 ± 0.2, the “pKa (acidic NH proton)” value [5] was 7.58 ± 0.03 and the “substrate activity with R39 DD-peptidase” value [6] was “not substrates”.

`O=C(NOC(=O)C(O)Cc1ccccc1)OCc1ccccc1` (stereo not shown) [Compound 8, N-(Benzyloxycarbonyl)-O-(2-hydroxy-3-phenylpropanoyl)hydroxylamine] showed a Km (class C P99 β-lactamase) of 340 ± 60 µM.

With `O=C(O)[C@H]1/C(=C/CO)O[C@@H]2CC(=O)N21` [clavulanic acid, reference compound] the “spontaneous hydrolysis rate constant” value ([1]; 85 μM in 25 mM MOPS buffer, monitored at 260 nm) was 8e-05 s⁻¹.

For `O=[N+]([O-])c1ccc(O)cc1` [p-nitrophenol], the pKa [7] is given as 9.4.

With “N-(Benzyloxycarbonyl)-O-(1-D-carboxy-ethoxycarbonyl)hydroxylamine [2 (R = CH2Ph, R′=Me)]” the “enzyme activity against cephalothin with time after mixing” value (P99 β-lactamase [8]) was “initial loss of enzyme activity, measured against the good substrate, cephalothin, followed by a slower restoration of activity”.
